The source made the active and inactive calls. The rule behind the calls is not given here.

Biological target in the first experiment: not listed separately
Nature of the experiment: Inhibition of human recombinant 15-lipoxygenase b. In short, it runs like this: (§1)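 Human recombinant 15-LO (a or b), expressed in E. coli, at 10 µg/mL final in 50 mM Tris–HCl, pH 7.2. Linoleic acid substrate at 134 µM final, 20 ± 1 °C, compounds in DMSO (1% final). Absorbance read at 234 nm over 60–120 s against an inhibitor-plus-substrate blank. Triplicates, at least six controls; IC50 interpolated linearly near 50% activity.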
As for `CCCCCOC(=O)Cc1ccc(OC)cc1`, the IC50 was found to be 11.7 µM.
Same read-out and setting: with `CCOC(=O)Cc1ccc(OC)cc1` the figure was 63.2 µM.

Biological target in the next experiment: not listed separately
Nature of the experiment: Inhibition of 15-lipoxygenase form soybean. On the set-up: species or system Glycine max.
Consider `C=C(CC)Cc1ccc(OC)cc1`, for which the IC50 was 145 µM.
`C=CCc1ccc(OC)c(OC)c1` [METHYLEUGENOL]: half-maximal inhibition (IC50) required 96.1 µM.
The molecule `C=CCc1ccc(OC)cc1` [ESTRAGOLE] gave an IC50 of 64.1 µM.
On the same count and under the same terms, with `C=C(C)Cc1ccc(OC)cc1` the figure was 137 µM.
Still for that read-out and setting: with `CCCOC(=O)Cc1ccc(OC)cc1` the figure was 11.6 µM; with `CCCCCCOC(=O)Cc1ccc(OC)cc1`, 35 µM.
Same read-out and setting: with `COC(=O)Cc1ccc(OC)cc1` the figure was 56.2 µM.
`C=CCc1ccc(O)c(OC)c1` [EUGENOL]: the IC50 is 38.2 µM.
`COc1ccc(CC(=O)OC2CCCCC2)cc1`: the IC50 amounted to 64 µM.
Same read-out and setting: as for `CCCCCOC(=O)Cc1ccc(OC)cc1`, the figure is 1.9 µM; as for `CCCCOC(=O)Cc1ccc(OC)cc1`, 3.8 µM; as for `COc1ccc(CC(=O)OC2CCCC2)cc1`, 56.5 µM.
Same read-out and setting: as for `COc1ccc(CC(=O)OCC(C)C)cc1`, the figure is 88.1 µM; as for `CCC(C)OC(=O)Cc1ccc(OC)cc1` (centres undefined), 35.7 µM; as for `CCC(=O)Cc1ccc(OC)cc1`, 33 µM.
Same read-out and setting: as for `COc1ccc(CC(=O)OC(C)(C)C)cc1`, the figure is 38.7 µM; as for `CCOC(=O)Cc1ccc(OC)cc1`, 32 µM; as for `COc1ccc(CC(=O)OC(C)C)cc1`, 34.4 µM.

Biological target in the next experiment: not listed separately
The experiment in a line: Inhibition of human recombinant 15-lipoxygenase a. In short, it runs like this:
as §1
As to `CCCCCOC(=O)Cc1ccc(OC)cc1`, the IC50 turned out to be 30.9 µM.
On to `CCOC(=O)Cc1ccc(OC)cc1`, for which the 50% inhibitory concentration (IC50) came out at 56.7 µM.

The subject of the next experiment is Glycine max. Nature of the experiment: Inhibition of 15-lipoxygenase form soybean at 200 uM.
Take `COc1ccc2c(c1)CCC(=O)C2`: the outcome was inactive.
Consider `C=C1CCc2cc(OC)ccc2C1`, for which the result was inactive.
